Activity calls are given as the source filed them.
How the values were obtained:
[1] = system: Mus musculus; assay: Mean survival time of the treated mice (Mus musculus) beyond that of the control animals against Plasmodium berghei at dose 640(mg/kg); Experiment II; Survival beyond 60 days is considered curative (C).; type: functional
[2] = system: Mus musculus; assay: Mean survival time of the treated mice (Mus musculus) beyond that of the control animals against Plasmodium berghei at dose 320(mg/kg); Survival beyond 60 days is considered curative; Experiment II; active(A); type: functional
[3] = system: Mus musculus; assay: Mean survival time of the treated mice (Mus musculus) beyond that of the control animals against Plasmodium berghei at dose 40(mg/kg); Experiment I; type: functional
[4] = system: Mus musculus; assay: Mean survival time of the treated mice (Mus musculus) beyond that of the control animals against Plasmodium berghei at dose 640(mg/kg); Experiment I; not active; type: functional
[5] = system: Mus musculus; assay: Mean survival time of the treated mice (Mus musculus) beyond that of the control animals against Plasmodium berghei at dose 80(mg/kg); Experiment I; type: functional
[6] = system: Mus musculus; assay: Mean survival time of the treated mice (Mus musculus) beyond that of the control animals against Plasmodium berghei at dose 320(mg/kg); Survival beyond 60 days is considered curative; Experiment I; type: functional
[7] = system: Plasmodium falciparum; assay: […] antimalarial activity against Plasmodium falciparum D6; type: functional, organism-based
[8] = system: Mus musculus; assay: Mean survival time of the treated mice (Mus musculus) beyond that of the control animals against Plasmodium berghei at dose 20(mg/kg); Experiment II; type: functional
[9] = system: Mus musculus; assay: Mean survival time of the treated mice (Mus musculus) beyond that of the control animals against Plasmodium berghei at dose 160 (mg/kg); Experiment II; type: functional
[10] = system: Mus musculus; assay: Mean survival time of the treated mice (Mus musculus) beyond that of the control animals against Plasmodium berghei at dose 20(mg/kg); Experiment I; type: functional
[11] = Resistance index is defined as the ratio of IC50 of Plasmodium falciparum(W-2) clone to IC50 of Plasmodium falciparum(D6) clone; type: functional
Summary of the method: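 Ratio of IC50 W-2 to IC50 D-6 for P. falciparum. […] Activity is read as inhibition of tritiated hypoxanthine uptake.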

[12] = system: Mus musculus; assay: Mean survival time of the treated mice (Mus musculus) beyond that of the control animals against Plasmodium berghei at dose 160 (mg/kg); Experiment I; type: functional
[13] = system: Plasmodium falciparum; assay: […] antimalarial activity against Plasmodium falciparum W-2; type: functional, organism-based
[14] = system: Mus musculus; assay: Mean survival time of the treated mice (Mus musculus) beyond that of the control animals against Plasmodium berghei at dose 40(mg/kg); Experiment II; type: functional
[15] = system: Mus musculus; assay: Mean survival time of the treated mice (Mus musculus) beyond that of the control animals against Plasmodium berghei at dose 80(mg/kg); Experiment II; type: functional
[16] = system: Mus musculus; assay: Mean survival time of the treated mice (Mus musculus) beyond that of the control animals against Plasmodium berghei at dose 640(mg/kg); Experiment II; Survival beyond 60 days is considered curative (C); type: functional
[17] = system: Mus musculus; assay: Mean survival time of the treated mice (Mus musculus) beyond that of the control animals against Plasmodium berghei at dose 640(mg/kg); Experiment I; type: functional
[18] = system: Plasmodium berghei; assay: […] antimalarial activity against drug-resistant Plasmodium berghei KBG173; type: functional
[19] = system: Mus musculus; assay: Mean survival time of the treated mice (Mus musculus) beyond that of the control animals against Plasmodium berghei at dose 320(mg/kg); Survival beyond 60 days is considered curative; Experiment II; Survival beyond 60 days is considered curative (C); type: functional
[20] = system: Mus musculus; assay: Mean survival time of the treated mice (Mus musculus) beyond that of the control animals against Plasmodium berghei at dose 320(mg/kg); Experiment I; type: functional
[21] = system: Mus musculus; assay: Mean survival time of the treated mice (Mus musculus) beyond that of the control animals against Plasmodium berghei at dose 160 (mg/kg); Experiment II; active (A); type: functional
[22] = system: Mus musculus; assay: Mean survival time of the treated mice (Mus musculus) beyond that of the control animals against Plasmodium berghei at dose 160 mg/kg); type: functional
[23] = system: Mus musculus; assay: Mean survival time of the treated mice (Mus musculus) beyond that of the control animals against Plasmodium berghei at dose 320(mg/kg); type: functional
[24] = system: Mus musculus; assay: Mean survival time of the treated mice (Mus musculus) beyond that of the control animals against Plasmodium berghei at dose 40(mg/kg); type: functional
[25] = system: Mus musculus; assay: Mean survival time of the treated mice (Mus musculus) beyond that of the control animals against Plasmodium berghei at dose 80(mg/kg); type: functional
[26] = system: Mus musculus; assay: Mean survival time of the treated mice (Mus musculus) beyond that of the control animals against Plasmodium berghei at dose 20(mg/kg); type: functional
[27] = system: Mus musculus; assay: Mean survival time of the treated mice (Mus musculus) beyond that of the control animals against Plasmodium berghei at dose 640(mg/kg); Survival beyond 60 days is considered curative; type: functional

Row | Compound | T-C [2] | T-C [3] | T-C [4] | T-C [5] | IC50 [7] | T-C [8] | T-C [9] | T-C [10] | Resistance index [11] | T-C [12] | IC50 [13] | T-C [14] | T-C [15] | T-C [16] | ED50 [18] | T-C [20] | also measured
1 | CC1CC(C)CC2(C1)OOC1(CC(C)CC(C)C1)OO2 (stereo unspecified) | 7.4 days | 1.3 days | inactive | 2.4 days | 50 nM | 0.6 days | 5.8 days | 1.5 days | 0.26 | 5.5 days | 13 nM | 1 days | 3.8 days | – | – | – | T-C [1]: 2 days; T-C [6]: 1 days
2 | C[C@@H]1CCCCC12OOC1(CCCC[C@@H]1C)OO2 (stereo partly specified) [WR-148999] | – | 1.8 days | – | 1.6 days | 6.9 nM | 0.7 days | – | 0.2 days | 0.49 | 9.6 days | 3.4 nM | 1.2 days | 5 days | 5 days | 382 mg/kg | 1 days | T-C [17]: 3 days; T-C [19]: 3 days; T-C [21]: 12 days
3 | CC1CCC2(CC1)OOC1(CCC(C)CC1)OO2 (stereo unspecified) | 13 days | 0.4 days | 1 days | 0.1 days | 8.2 nM | 0.3 days | 3.2 days | 0.1 days | 7.1 | 2.4 days | 58 nM | 0.5 days | 2 days | 1 days | – | 1.9 days | –
4 | C[C@@H]1CC[C@H]2[C@@H](C)C(=O)O[C@@H]3O[C@@]4(C)CC[C@@H]1[C@]32OO4 [ARTEMISININ] | – | – | – | – | 4.7 nM | – | – | – | 0.47 | – | 2.2 nM | – | – | – | 607 mg/kg | – | T-C [22]: 3.9 days; T-C [23]: 5.1 days; T-C [24]: 1.7 days; T-C [25]: 2.3 days; T-C [26]: 1.5 days; T-C [27]: 2 days
